Test results published in ChEMBL document CHEMBL2406932, “Heteroaromatic and aniline derivatives of piperidines as potent ligands for vesicular acetylcholine transporter” (J Med Chem, 2013).

Assays:
PC-12 [1] = assay: Selectivity ratio, ratio of Ki for sigma 1 receptor in guinea pig brain homogenates to Ki for human VAChT expressed in rat PC12 cells; format: cell-based
PC-12 [2] = assay: Selectivity ratio, ratio of Ki for sigma 2 receptor in rat liver homogenates to Ki for human VAChT expressed in rat PC12 cells; format: cell-based
[3] = molecular target: T1, Vesicular acetylcholine transporter (Homo sapiens, UniProt Q16572); assay: Displacement of (-)-[3H]vesamicol from human VAChT expressed in rat PC12 cell membrane after 20 hrs; format: cell membranes, PC-12
T1 sequence (Q16572 whole entry): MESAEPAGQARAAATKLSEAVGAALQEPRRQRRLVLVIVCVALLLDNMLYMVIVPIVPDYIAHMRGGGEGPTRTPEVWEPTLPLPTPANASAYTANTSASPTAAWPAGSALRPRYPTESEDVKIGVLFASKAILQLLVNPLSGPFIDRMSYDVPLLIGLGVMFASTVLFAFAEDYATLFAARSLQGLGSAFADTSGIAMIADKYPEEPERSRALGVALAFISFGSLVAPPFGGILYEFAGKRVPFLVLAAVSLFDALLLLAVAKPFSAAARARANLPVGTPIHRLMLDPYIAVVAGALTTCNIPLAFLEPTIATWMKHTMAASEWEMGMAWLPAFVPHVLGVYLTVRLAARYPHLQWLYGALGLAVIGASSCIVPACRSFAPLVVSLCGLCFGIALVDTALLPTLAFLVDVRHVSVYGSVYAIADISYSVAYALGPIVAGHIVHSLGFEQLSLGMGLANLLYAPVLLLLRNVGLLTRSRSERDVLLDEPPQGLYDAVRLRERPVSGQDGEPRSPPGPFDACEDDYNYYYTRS

[4] = Displacement of [3H]DTG from sigma 2 receptor in rat liver membrane homogenates after 120 mins by scintillation counting analysis; format: cell membranes
Method in brief: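 Rat liver membrane homogenate (~300 µg protein) with ~5 nM [3H]DTG plus 1 µM (+)-pentazocine to block sigma-1 sites, 120 min at room temperature, pH 7.4 Tris buffer. Nonspecific binding taken with 10 µM haloperidol. Filtration and scintillation counting.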

[5] = molecular target: Sigma non-opioid intracellular receptor 1 (Cavia porcellus, UniProt Q60492); assay: Displacement of (+)- [3H]pentazocine from sigma 1 receptor expressed in guinea pig brain membrane homogenates by scintillation counting analysis; format: cell membranes
[6] = tested as the 11C-labelled form

Sequence of Sigma non-opioid intracellular receptor 1 (Q60492 whole entry): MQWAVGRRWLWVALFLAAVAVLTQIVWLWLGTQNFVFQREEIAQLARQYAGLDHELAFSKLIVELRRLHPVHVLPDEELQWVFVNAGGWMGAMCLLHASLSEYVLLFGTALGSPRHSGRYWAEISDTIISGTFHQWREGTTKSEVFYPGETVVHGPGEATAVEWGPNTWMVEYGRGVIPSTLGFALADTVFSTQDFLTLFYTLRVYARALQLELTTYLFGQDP

| Ki ([3]; pc-12) [nM] | Structure (SMILES) | Ratio Ki (PC-12 [1]; [6]) | Ratio Ki (PC-12 [2]; [6]) | Ki [3] [nM] | Ratio Ki (PC-12 [1]) | Ratio Ki (PC-12 [2]) | Ki [4] [nM] | Ki [5] [nM] |
| --- | --- | --- | --- | --- | --- | --- | --- | --- |
|  | CNc1ccc(C(=O)C2CCN([C@H]3Cc4ccccc4C[C@@H]3O)CC2)cc1 | 1270 | 14700 |  |  |  |  |  |
|  | O=C(c1cccs1)C1CCN([C@@H]2Cc3ccccc3C[C@H]2O)CC1 (racemic) |  |  | 5 |  |  |  |  |
|  | O=C(c1ccccc1)C1CCN([C@@H]2Cc3ccccc3C[C@H]2O)CC1 (racemic) |  |  |  | 51 | 74 | 320 |  |
|  | Nc1cccc2c1C[C@@H](N1CCC(C(=O)c3cccnc3)CC1)[C@H](O)C2 (racemic) |  |  | 118 | 170 | 43 | 5080 | 20300 |
|  | O=C(c1cncc(F)c1)C1CCN([C@@H]2Cc3ccccc3C[C@H]2O)CC1 (racemic) |  |  |  | 70 | 170 | 1690 | 709 |
|  | Cn1ccc(C(=O)C2CCN([C@@H]3Cc4ccccc4C[C@H]3O)CC2)cc1=O (racemic) |  |  |  | 51 | 32 | 2120 | 3350 |
|  | Cn1c(C(=O)C2CCN([C@@H]3Cc4ccccc4C[C@H]3O)CC2)cccc1=O (racemic) |  |  |  | 12 | 18 | 3340 | 2160 |
|  | O=C(c1ccc(F)nc1)C1CCN([C@@H]2Cc3ccccc3C[C@H]2O)CC1 (racemic) |  |  |  | 26 | 67 | 1750 | 682 |
|  | O=C(c1cccnc1F)C1CCN([C@@H]2Cc3ccccc3C[C@H]2O)CC1 (racemic) |  |  |  |  | 280 | 3530 | 1300 |
|  | CN(C)c1ccc(C(=O)C2CCN([C@@H]3Cc4ccccc4C[C@H]3O)CC2)cc1 (racemic) |  |  |  | 44 | 4400 | 4080 | 40.9 |
|  | CNc1ccc(C(=O)C2CCN([C@@H]3Cc4ccccc4C[C@H]3O)CC2)cc1 (racemic) |  |  |  | 100 | 2000 | 6180 | 305 |
|  | O=C(c1ccc(OCCF)nc1)C1CCN([C@@H]2Cc3ccccc3C[C@H]2O)CC1 (racemic) |  |  |  | 56 | 49 | 1860 | 2120 |
|  | O=C(c1ncccc1OCCF)C1CCN([C@@H]2Cc3ccccc3C[C@H]2O)CC1 (racemic) |  |  |  | 260 | 4 | 303 | 20000 |
|  | Cn1cccc1C(=O)C1CCN([C@@H]2Cc3c(N)cccc3C[C@H]2O)CC1 (racemic) |  |  |  | 200 | 180 | 6990 | 7660 |
|  | Cc1ccc(C(=O)C2CCN([C@@H]3Cc4c(N)cccc4C[C@H]3O)CC2)cn1 (racemic) |  |  | 48 |  |  | 27500 |  |
|  | COc1ccc(C(=O)C2CCN([C@@H]3Cc4c(N)cccc4C[C@H]3O)CC2)cn1 (racemic) |  |  | 23.3 | 120 | 220 | 10800 | 5680 |
|  | Cn1cccc1C(=O)C1CCN([C@@H]2Cc3cccc(N)c3C[C@H]2O)CC1 (racemic) |  |  |  | 4 | 4.9 | 11400 | 9240 |
|  | Cn1cccc1C(=O)C1CCN([C@@H]2Cc3ccccc3C[C@H]2O)CC1 (racemic) |  |  |  | 71 | 140 | 2550 | 1300 |
|  | Cn1ccc(C(=O)C2CCN([C@@H]3Cc4ccccc4C[C@H]3O)CC2)c1 (racemic) |  |  |  |  |  | 7710 | 3040 |
|  | O=C(c1cccnc1)C1CCN([C@@H]2Cc3ccccc3C[C@H]2O)CC1 (racemic) |  |  |  | 540 | 130 | 3030 | 12900 |
|  | Cc1ccc(C(=O)C2CCN([C@@H]3Cc4ccccc4C[C@H]3O)CC2)cn1 (racemic) |  |  |  |  |  | 3770 | 2120 |
|  | COc1ccc(C(=O)C2CCN([C@@H]3Cc4ccccc4C[C@H]3O)CC2)cn1 (racemic) |  |  | 8.36 |  |  | 2570 | 986 |
|  | COc1cccnc1C(=O)C1CCN([C@@H]2Cc3ccccc3C[C@H]2O)CC1 (racemic) |  |  |  | 170 | 13 | 1560 | 21000 |
| 1.68 | Nc1ccc(C(=O)C2CCN([C@@H]3Cc4ccccc4C[C@H]3O)CC2)cc1 (racemic) |  |  |  |  |  |  |  |
|  | O=C(c1ccc(F)cc1)C1CCN([C@@H]2Cc3ccccc3C[C@H]2O)CC1 (relative stereo) |  |  |  |  |  | 251 |  |
|  | CNc1ccc(C(=O)C2CCN(C3Cc4ccccc4CC3O)CC2)cc1 (single isomer, unassigned; (+)) |  |  | 19 | 61.5 | 408 | 7760 | 1170 |
